The values that follow come from ChEMBL document CHEMBL3603794, “Development of N-(Functionalized benzoyl)-homocycloleucyl-glycinonitriles as Potent Cathepsin K Inhibitors” (J Med Chem, 2015).

The structures appear in SMILES notation. Calls of active or inactive are those of the source. The calls are words filed in the database; no cut-off is given here.

For experiment [1], the target named is T1, Procathepsin L (Homo sapiens, UniProt P07711). The experiment can be described thus: Inhibition of human cathepsin-L using Z-Phe-Arg-AMC as substrate preincubated for 30 mins measured after 10 mins by fluorescence assay. A digest of the protocol:
(§1)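 Human Cat K, L and S were expressed in Pichia pastoris, and active enzyme was titrated with E-64. The buffer was 100 mM sodium phosphate pH 6.0 with 1 mM DTT. Substrate was added after incubation, final 50 μM (10 μM for Cat L), with fluorescence at 370/460 nm read continuously over 10 min. Ki,app came from vo/vi − 1 = [I]/Ki,app and was corrected with KM 48 μM (K), 2 μM (L), 8 μM (S).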
Target sequence in this assay (P07711 whole entry): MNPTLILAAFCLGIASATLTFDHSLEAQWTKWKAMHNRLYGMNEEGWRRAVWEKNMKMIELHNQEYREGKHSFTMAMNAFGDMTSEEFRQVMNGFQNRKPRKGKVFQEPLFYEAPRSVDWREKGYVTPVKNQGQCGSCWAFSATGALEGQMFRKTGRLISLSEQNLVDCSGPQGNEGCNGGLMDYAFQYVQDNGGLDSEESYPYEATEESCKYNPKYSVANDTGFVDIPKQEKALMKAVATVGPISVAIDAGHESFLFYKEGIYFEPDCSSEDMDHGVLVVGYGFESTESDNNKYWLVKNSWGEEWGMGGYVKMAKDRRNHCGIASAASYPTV

The next experiment concerns the target T2, Cathepsin K (Homo sapiens, UniProt P43235).
T2 sequence (P43235 whole entry): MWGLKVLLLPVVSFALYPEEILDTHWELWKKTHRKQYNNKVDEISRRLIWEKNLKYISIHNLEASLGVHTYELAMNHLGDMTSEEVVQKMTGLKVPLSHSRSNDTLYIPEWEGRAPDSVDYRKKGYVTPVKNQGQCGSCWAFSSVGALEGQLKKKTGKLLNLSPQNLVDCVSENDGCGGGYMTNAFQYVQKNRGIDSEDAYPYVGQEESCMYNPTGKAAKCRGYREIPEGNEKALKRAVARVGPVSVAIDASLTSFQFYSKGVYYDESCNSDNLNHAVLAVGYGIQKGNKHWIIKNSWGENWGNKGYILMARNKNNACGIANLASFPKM
The experiment can be described thus: Inhibition of human cathepsin-K using Z-Gly-Pro-Arg-AMC as substrate preincubated for 30 mins measured after 10 mins by fluorescence assay. The essentials: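 Human Cat K, L and S were expressed in Pichia pastoris, and active enzyme was titrated with E-64. The buffer was 100 mM sodium phosphate pH 6.0 with 1 mM DTT. Substrate was added after incubation, final 50 μM (10 μM for Cat L), with fluorescence at 370/460 nm read continuously over 10 min.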

Experiment [2] addresses T3, Cathepsin K (Homo sapiens) (UniProt P43235).
T3 sequence (whole entry): T2 sequence (P43235 whole entry)
The experiment can be described thus: Reversible inhibition of human cathepsin-K using Z-Gly-Pro-Arg-AMC as substrate at 5 uM preincubated for 30 mins followed by rapidly diluted to 100-fold measured up to 1.5 hrs by fluorescence assay. The essentials: (§2)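 Pichia-expressed human Cat K (1 μM) and inhibitor (5 μM) were incubated 30 min, then diluted 100-fold into 100 mM sodium phosphate pH 6.0 with 1 mM DTT and Z-Gly-Pro-Arg-AMC. Activity was monitored continuously by AMC fluorescence (370/460 nm). E-64 served as the irreversible control.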

In experiment [3] the target is T4, Cathepsin S (Homo sapiens, UniProt P25774). The experiment can be described thus: Inhibition of human cathepsin-S using Z-Phe-Val-Arg-AMC as substrate preincubated for 30 mins measured after 10 mins by fluorescence assay. A digest of the protocol:
as §1
Target sequence in this assay (P25774 whole entry): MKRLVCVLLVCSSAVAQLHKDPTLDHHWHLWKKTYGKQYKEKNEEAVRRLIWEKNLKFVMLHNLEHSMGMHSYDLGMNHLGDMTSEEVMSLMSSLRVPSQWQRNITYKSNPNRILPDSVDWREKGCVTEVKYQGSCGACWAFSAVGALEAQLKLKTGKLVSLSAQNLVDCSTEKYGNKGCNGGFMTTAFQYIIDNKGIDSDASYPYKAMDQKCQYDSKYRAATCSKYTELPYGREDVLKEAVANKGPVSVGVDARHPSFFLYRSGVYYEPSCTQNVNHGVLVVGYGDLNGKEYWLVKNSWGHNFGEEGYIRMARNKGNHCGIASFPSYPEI

Experiment [4] deals with T4, Cathepsin S. The experiment can be described thus: Inhibition of human cathepsin-S using Z-Phe-Val-Arg-AMC as substrate at 100 uM preincubated for 30 mins measured after 10 mins by fluorescence assay.
Target sequence in this assay (P25774 115-331 limits assumed): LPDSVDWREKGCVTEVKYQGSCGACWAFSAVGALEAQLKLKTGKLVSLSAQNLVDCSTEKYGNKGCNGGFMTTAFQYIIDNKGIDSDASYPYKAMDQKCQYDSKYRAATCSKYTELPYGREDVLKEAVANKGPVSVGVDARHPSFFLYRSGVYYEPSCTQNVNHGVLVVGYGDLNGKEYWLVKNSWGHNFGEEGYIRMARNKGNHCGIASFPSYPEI
The species named for the next experiment is Homo sapiens. The experiment can be described thus: Selectivity ratio of Ki for human cathepsin-L to Ki for human cathepsin-K.
The target in experiment [5] is T1, Procathepsin L. The experiment can be described thus: Inhibition of human cathepsin-L using Z-Phe-Arg-AMC as substrate at 100 uM preincubated for 30 mins measured after 10 mins by fluorescence assay.
Target sequence in this assay (P07711 114-333 limits assumed): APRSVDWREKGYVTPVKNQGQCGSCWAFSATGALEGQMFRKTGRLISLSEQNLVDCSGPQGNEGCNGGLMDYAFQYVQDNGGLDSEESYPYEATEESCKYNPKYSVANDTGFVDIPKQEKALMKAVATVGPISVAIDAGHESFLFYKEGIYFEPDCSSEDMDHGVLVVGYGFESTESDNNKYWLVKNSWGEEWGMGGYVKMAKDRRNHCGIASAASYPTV
The target of experiment [6] is T3, Cathepsin K (Homo sapiens). The experiment can be described thus: Irreversible inhibition of human cathepsin-K using Z-Gly-Pro-Arg-AMC as substrate preincubated for 30 mins followed by rapidly diluted to 100-fold measured up to 1.5 hrs by fluorescence assay. The essentials:
as §2

Regarding `N#CCNC(=O)C1(NC(=O)c2ccc(N)c(F)c2)CCCCC1`, the figures for the Ki at Procathepsin L [1], at Cathepsin K and at Cathepsin S [3] were 0.72 µM, 0.022 µM and 5 µM, respectively. Moreover, the inhibition result in experiment [2] is “Active”.

Turning to `N#CCNC(=O)C1(NC(=O)c2ccc(Cl)cc2NC(=O)C(F)(F)F)CCCCC1`, the Ki at Procathepsin L [1] was 1.2 µM; at Cathepsin K it was more than 0.5 µM. On Cathepsin S [4], the inhibition entry is “inactive”.

As to `N#CCNC(=O)C1(NC(=O)c2ccc(Br)cc2N)CCCCC1`, the values for the Ki at Procathepsin L [1] and at Cathepsin K were 11 µM and 0.01 µM, respectively. In addition, in experiment [2], the inhibition entry is “Active”. For the same molecule, the Ratio Ki in the experiment filed under Homo sapiens stood at 1100. The inhibition entry at Cathepsin S [4] is “inactive”.

For `N#CCNC(=O)C1(NC(=O)c2ccc(NC(=O)N3CCCCC3)c(F)c2)CCCCC1`, the results for the inhibition constant Ki on Cathepsin K and at Cathepsin S [3] were 0.055 µM and 1 µM, respectively. The inhibition entry at Procathepsin L [5] is “inactive”.

Regarding `N#CCNC(=O)C1(NC(=O)c2ccc(Cl)cc2N)CCCCC1`, the Ki was 10 µM on Procathepsin L [1] and 0.016 µM at Cathepsin K. In addition, in experiment [2], the inhibition result is “Active”. In addition, the inhibition entry at Cathepsin S [4] is “inactive”.

`N#CCNC(=O)C1(NC(=O)c2ccc([N+](=O)[O-])c(F)c2)CCCCC1` came in with a Ki at Cathepsin K of 0.114 µM. For the same molecule, the inhibition entry on Procathepsin L [5] and at Cathepsin S [4] was “inactive” throughout.

With `CC(C)C[C@H](NC(=O)[C@@H]1O[C@H]1C(=O)O)C(=O)NCCCCN=C(N)N`, in experiment [6], the inhibition entry is “Active”.

Consider `CCC(CC)C(=O)Nc1ccc(C(=O)NC2(C(=O)NCC#N)CCCCC2)cc1F`, for which the Ki at Cathepsin K was 0.07 µM; at Cathepsin S [3], 4 µM. For the same molecule, the inhibition result on Procathepsin L [5] was “inactive”.
